According to ChEMBL document CHEMBL4028857, “Anchimerically Activated ProTides as Inhibitors of Cap-Dependent Translation and Inducers of Chemosensitization in Mantle Cell Lymphoma” (J Med Chem, 2017):
pIC50: −log10 of the molar value. Activity calls are given as the source filed them. No cut-off for these calls is given here.

Tests used:
[1] = Cmax in Sprague-Dawley rat at 25 mg/kg, po measured at 30 mins post dose by LC-MS/MS analysis; format: ADME, organism-based; design: dose 25 mg/kg, route oral; details: in vivo
Method in brief: (§1)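 Female Sprague-Dawley rats (250-274 g, n=3, catheterized femoral/jugular veins) dosed once p.o. by gavage (25 mg/kg) then, after a 3-day washout, i.v. (2.5 mg/kg). Formulation: 10 mg/mL in 0.5% aqueous CMC with 5% DMSO. Serial blood draws to 480 min into K2EDTA; plasma protein-precipitated with acetonitrile plus internal standards; LC-MS/MS (positive MRM); non-compartmental PK; %F from dose-normalized AUC per rat.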

[2] = tested on: Rattus norvegicus; test: AUC (0 to 8 hrs) in Sprague-Dawley rat plasma assessed as 9-((2R,3R,4S,5R)-5-(((((2-(1H-Indol-3-yl)ethyl)amino)-(hydroxy)phosphoryl)oxy)methyl)-3,4-dihydroxytetrahydrofuran-2-yl)-2-amino-7-(2-(4-chlorophenoxy)ethyl)-6-oxo-6,9-dihydro-1H-purin-7-ium at 2.5 mg/kg, iv by LC-MS/MS analysis; format: ADME, organism-based; design: time < 8 hr, dose 2.5 mg/kg, route intravenous; details: in vivo; method in brief: as §1
[3] = Cytotoxicity against human Mino cells assessed as reduction in cell survival at 100 uM after 48 hrs in presence of ibrutinib by Annexin V/propidium iodide based flow cytometric analysis
Method in brief: (§2)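 MCL lines treated 48 h with compound re-added daily (alone or with co-drug; ibrutinib 25 µM), then survival assessed by Annexin V/PI flow cytometry.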

[4] = biological target: Eukaryotic translation initiation factor 4E-binding protein 1 (Homo sapiens) (UniProt Q13541); test: Inhibition of 4EBP1 phosphorylation at Ser 65 residues in human Mino cells at 100 uM after 48 hrs in presence of ibrutinib by Western blot analysis; format: cell-based
Method in brief: (§3)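 MCL lines treated 48 h with compound; protein quantified and Western blotted with eIF4E, eIF4G, actin, c-Myc and Bcl-2 antibodies.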

[5] = Antiproliferative activity against human Mino cells at 200 uM preincubated for 48 hrs followed by thymidine addition measure after 16 hrs by Thymidine incorporation assay; format: functional
Method in brief: (§4)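 MCL lines treated 48 h with compound re-added daily, alone or with co-drug (ibrutinib 25 µM where used), then thymidine added for a further 16 h; proliferation read as thymidine incorporation.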

[6] = tested on: Z-138; test: Prodrug activation in human Z138 cells assessed as 9-((2R,3R,4S,5R)-5-(((((2-(1H-Indol-3-yl)ethyl)amino)-(hydroxy)phosphoryl)oxy)methyl)-3,4-dihydroxytetrahydrofuran-2-yl)-2-amino-7-(2-(4-chlorophenoxy)ethyl)-6-oxo-6,9-dihydro-1H-purin-7-ium formation per 5 million cells at 150 uM after 12 hrs by LC-MS/MS analysis; format: cell-based; details: z-138, 12 h
Method in brief: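 Mantle cell lymphoma cells (five million) grown in RPMI with 10% FBS, penicillin/streptomycin and L-glutamine at 37 °C, 5% CO2, then exposed to 150 µM compound for 12 h at 37 °C. Washed with ice-cold PBS, pellet extracted in MeOH/NH4OAc (60:40) with 80 fmol internal standards, three liquid-N2 freeze–thaw cycles, filtered, dried, redissolved in 20 mM HEPES pH 7.2. Analysed by LC-MS/MS against a standard curve.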

[7] = tested on: Granta-519; test: Antiproliferative activity against human GRANTA-519 cells preincubated for 48 hrs followed by thymidine addition measure after 16 hrs by Thymidine incorporation assay; format: functional, cell-based; method in brief: as §4
[8] = Cytotoxicity against human Mino cells assessed as reduction in cell survival at 100 uM after 48 hrs in presence of doxorubicin by Annexin V/propidium iodide based flow cytometric analysis; method in brief: as §2
[9] = Antiproliferative activity against human Mino cells after 48 hrs by Annexin V/propidium iodide based flow cytometric analysis; format: functional, cell-based; method in brief: as §2
[10] = biological target: Eukaryotic translation initiation factor 4E (Homo sapiens) (UniProt P06730); test: Inhibition of eIF4E in human Mino cells assessed as down regulation of c-Myc protein expression at 100 uM after 48 hrs in presence of ibrutinib by Western blot analysis; format: cell-based; method in brief: as §3
[11] = tested on: Z-138; test: Antiproliferative activity against human Z138 cells at 200 uM preincubated for 48 hrs followed by thymidine addition measure after 16 hrs by Thymidine incorporation assay; format: functional; method in brief: as §4
[12] = tested on: Rattus norvegicus; test: AUC (0 to 8 hrs) in Sprague-Dawley rat plasma assessed as 9-((2R,3R,4S,5R)-5-(((((2-(1H-Indol-3-yl)ethyl)amino)-(hydroxy)phosphoryl)oxy)methyl)-3,4-dihydroxytetrahydrofuran-2-yl)-2-amino-7-(2-(4-chlorophenoxy)ethyl)-6-oxo-6,9-dihydro-1H-purin-7-ium at 25 mg/kg, po by LC-MS/MS analysis; format: ADME, organism-based; design: time < 8 hr, dose 25 mg/kg, route oral; details: in vivo; method in brief: as §1
[13] = biological target: Eukaryotic translation initiation factor 4E (Homo sapiens) (UniProt P06730); test: Inhibition of eIF4E in human Mino cells assessed as down regulation of c-Myc protein expression at 100 uM after 48 hrs by Western blot analysis; format: cell-based; method in brief: as §3
[14] = biological target: Eukaryotic translation initiation factor 4E (Homo sapiens) (UniProt P06730); test: Inhibition of eIF4E in human Mino cells assessed as potentiation of dexamethasone induced antiproliferation at 100 uM preincubated for 48 hrs followed by thymidine addition measure after 16 hrs by Thymidine incorporation assay; format: cell-based; method in brief: as §4
[15] = biological target: Eukaryotic translation initiation factor 4E (Homo sapiens) (UniProt P06730); test: Inhibition of eIF4E in human Mino cells assessed as down regulation of c-Myc mRNA expression at 100 uM by RT-PCR based RNA Immunoprecipitation; format: cell-based
Method in brief: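 RNA-immunoprecipitation on Mino cells with a RNA-binding protein immunoprecipitation kit.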

[16] = biological target: Eukaryotic translation initiation factor 4E (Homo sapiens) (UniProt P06730); test: Inhibition of eIF4E in human GRANTA-519 cells assessed as disruption of interaction between protein and mRNA 5'-cap at 10 to 100 uM by m7GTP pull-down assay; format: cell-based
Method in brief: (§5)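 Eight to ten million treated MCL cells washed in cold PBS, lysed in cap binding buffer, and eIF4E binding captured on m7GTP-Sepharose beads (pull-down).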

[17] = Half life in HEPES buffer at 80 uM at pH 2 by RP-HPLC analysis; format: physicochemical
Method in brief: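 Compound at 80 µM in 20 mM HEPES (pH 7.2 or 2.0) incubated at 37 °C; aliquots analyzed by RP-HPLC at 0, 1, 4, 6, 12, 18 and 24 h to follow methylthioalkyl deprotection and derive half-life.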

[18] = biological target: Eukaryotic translation initiation factor 4E (Homo sapiens) (UniProt P06730); test: Inhibition of eIF4E in human Mino cells assessed as down regulation of Bcl-2 expression at 50 to 200 uM after 48 hrs by Western blot method; format: cell-based; method in brief: as §3
[19] = AUC (0 to 8 hrs) in Sprague-Dawley rat plasma at 2.5 mg/kg, iv by LC-MS/MS analysis; format: ADME, organism-based; design: time < 8 hr, dose 2.5 mg/kg, route intravenous; method in brief: as §1
[20] = tested on: Plasma; test: Prodrug activation in Sprague-Dawley rat assessed as Hint1 mediated 2-amino-7-(2-(4-chlorophenoxy)ethyl)-9-((2R,3R,4S,5R)-3,4-dihydroxy-5-(phosphonooxymethyl)tetrahydrofuran-2-yl)-6-oxo-6,9-dihydro-1H-purin-7-ium formation in plasma at 2.5 mg/kg, iv or 25 mg/kg, po by LC-MS/MS analysis; format: organism-based; details: in vivo; method in brief: as §1
[21] = biological target: Eukaryotic translation initiation factor 4E (Homo sapiens) (UniProt P06730); test: Inhibition of eIF4E in human Mino cells assessed as increase in p27 protein expression after 48 hrs by Western blot method; format: cell-based; method in brief: as §3
[22] = biological target: Eukaryotic translation initiation factor 4E (Homo sapiens) (UniProt P06730); test: Inhibition of eIF4E in human Mino cells assessed as potentiation of doxorobucin induced antiproliferation at 100 uM preincubated for 48 hrs followed by thymidine addition measure after 16 hrs by Thymidine incorporation assay; format: cell-based; method in brief: as §4
[23] = biological target: Eukaryotic translation initiation factor 4E (Homo sapiens) (UniProt P06730); test: Inhibition of eIF4E in human Z138 cells assessed as disruption of interaction between protein and mRNA 5'-cap at 10 to 100 uM by m7GTP pull-down assay; format: cell-based; method in brief: as §5

Sequence of Eukaryotic translation initiation factor 4E (Homo sapiens) (P06730 whole entry): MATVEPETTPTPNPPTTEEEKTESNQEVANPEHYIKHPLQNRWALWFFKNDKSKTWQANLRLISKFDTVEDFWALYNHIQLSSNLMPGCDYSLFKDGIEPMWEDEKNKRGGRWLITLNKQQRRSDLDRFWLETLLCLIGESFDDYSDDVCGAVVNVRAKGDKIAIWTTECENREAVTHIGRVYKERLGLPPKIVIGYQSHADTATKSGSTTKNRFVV
Sequence of Eukaryotic translation initiation factor 4E-binding protein 1 (Homo sapiens) (Q13541 whole entry): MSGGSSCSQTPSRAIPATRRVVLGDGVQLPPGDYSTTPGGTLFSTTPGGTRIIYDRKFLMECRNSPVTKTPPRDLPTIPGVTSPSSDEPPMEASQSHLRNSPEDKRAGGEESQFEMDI

- Cmax [1]: 5 ng/mL
- AUC [2]: 0.5 µg·min/mL
- inhibition [4]: Active
- Drug metabolism [6]: 37.3 pmol
- inhibition [10]: Active
- AUC [12]: 2.6 µg·min/mL
- inhibition [13]: Active
- inhibition [14]: Active
- inhibition [15]: inactive
- inhibition [16]: Active
- half-life at 80 µM [17]: 5 h
- inhibition [18]: inactive
- AUC(0-t) at 8 h [19]: 0.0233 µg·h/mL
- Drug metabolism [20]: Metabolite_Notdetected
- inhibition [21]: Dose-dependent effect
- inhibition [22]: Active
- inhibition [23]: Active
Structure (SMILES): CSCCOP(=O)(NCCc1c[nH]c2ccccc12)OC[C@H]1O[C@@H](n2c[n+](CCOc3ccc(Cl)cc3)c3c(=O)[nH]c(N)nc32)[C@H](O)[C@@H]1O (some centres undefined)
- Activity [3]: Toxic
- Activity [5]: 100%
- Activity [7]: Dose-dependent effect
- pIC50 [7]: 4.30
- Activity [8]: Non-Toxic
- pIC50 [9]: < 3.70
- Activity [11]: 100%
